Assays:
[1] = system: Human alphaherpesvirus 1; experiment: Antiviral activity against herpes simplex virus type 1(HSV-1) ELISA method; format: functional, organism-based
[2] = system: Human betaherpesvirus 5; experiment: In vitro antiviral activity against human cytomegalovirus by yield reduction assay.; format: functional
How it was run: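 HCMV yield reduction assay; result given as IC90. Averages from two or four experiments, some single; highest concentration tested 100.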

[3] = system: HFF; experiment: Visual cytotoxicity scored on HFF cells at the time of HCMV plaque enumeration.; format: functional, cell-based, Homo sapiens
How it was run: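 Stationary HFF cells not affected by the plaque-assay virus examined microscopically for cytotoxicity, scored at the time HCMV plaques were counted. Top concentration tested 100; averages of two or four experiments, some single.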

[4] = system: Human betaherpesvirus 5; experiment: In vitro antiviral activity against human cytomegalovirus by plaque method.; format: functional, organism-based
How it was run: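 HCMV plaque reduction assay; result given as IC50 (concentration reducing plaque number by 50%). Averages from two or four experiments, some from a single experiment; highest concentration tested 100.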

[5] = system: KB; experiment: In vitro inhibition of KB cell proliferation.; format: functional, cell-based, Homo sapiens
How it was run: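 KB cells grown over two population doublings of untreated controls with compound; proliferation quantified by crystal violet staining and spectrophotometric reading of dye eluted from stained cells. Values are IC50s averaged from two or four experiments, some from a single experiment.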

[6] = system: L1210; experiment: Inhibition of L1210 murine leukemic cells proliferation in vitro; format: functional, cell-based, Mus musculus
How it was run: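 L1210 murine leukemia cells grown with compound; cell counts taken at 0, 48 and 96 h. Where growth rate in treated cultures fell during the run, the 48–96 h rate was used.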

Structure (SMILES)	IC50 ([1]; Human alphaherpesvirus 1)	IC90 ([2]; Human betaherpesvirus 5)	IC50 ([3]; Homo sapiens, HFF)	IC50 ([4]; Human betaherpesvirus 5)	IC50 ([5]; Homo sapiens, KB)	IC50 ([6]; Mus musculus, L1210)	IC50 [1]	IC90 [2]	IC50 ([3]; hff)	IC50 [4]	IC50 ([5]; kb)	IC50 ([6]; l1210)
N#Cc1cn(C2C=CC(CO)O2)c2ncnc(N)c12 (stereo not given)	41 µM	> 100 µM	> 100 µM	5.1 µM	176 µM							
NC(=S)c1cn(C2CCC(CO)O2)c2ncnc(N)c12 (stereo not given)	6 µM	12 µM	29 µM	2.5 µM	11 µM	24 µM						
N#Cc1cn(C2OC(CO)CC2O)c2ncnc(N)c12 (stereo not given)	2.6 µM	1.4 µM	3 µM	0.4 µM	4 µM	0.1 µM						
NC(=S)c1cn(C2OC(CO)CC2O)c2ncnc(N)c12 (stereo not given)	58 µM	3 µM	2.1 µM	0.5 µM	3 µM	0.6 µM						
NC(=S)c1cn([C@@H]2O[C@H](CO)[C@@H](O)[C@H]2O)c2ncnc(N)c12		0.1 µM	0.32 µM	0.4 µM	0.03 µM	0.03 µM						
NC(=S)c1cn([C@@H]2O[C@H](CO)[C@H](O)[C@H]2O)c2ncnc(N)c12	1.9 µM	0.4 µM	0.6 µM	0.6 µM	1 µM	0.5 µM						
N#Cc1cn([C@@H]2O[C@H](CO)[C@@H](O)[C@@H]2N)c2ncnc(N)c12	320 µM	110 µM	> 100 µM			100 µM						
NC(=S)c1cn([C@H]2C[C@H](O)[C@@H](CO)O2)c2ncnc(N)c12	8.2 µM	15 µM	41 µM	5.7 µM	7 µM	3.9 µM						
N#Cc1cn([C@H]2C[C@H](O)[C@@H](CO)O2)c2ncnc(N)c12	4.5 µM	13 µM	66 µM	35 µM	25 µM	80 µM						
N=C(S)c1cn([C@@H]2O[C@H](CO)[C@@H](O)[C@@H]2N)c2ncnc(N)c12	28 µM	41 µM	73 µM	1.6 µM	2.5 µM	2 µM						
NC(=S)c1cn([C@@H]2O[C@H](CO)[C@@H](O)[C@@H]2O)c2ncnc(N)c12	4.7 µM	1.9 µM	29 µM	0.9 µM	2 µM	5 µM						
NC(=S)c1cn(C2C=CC(CO)O2)c2ncnc(N)c12 (stereo not given)	14 µM	5 µM	18 µM	2.7 µM	5 µM	3 µM						
N#Cc1cn(C2CCC(CO)O2)c2ncnc(N)c12 (stereo not given)	21 µM	90 µM	> 100 µM	19 µM	88 µM							
C[C@H]1OC(n2cc(C(=N)S)c3c(N)ncnc32)[C@H](O)[C@@H]1O (stereo not given in full)			3.2 µM	3.1 µM	0.5 µM	3 µM						
N#Cc1cn([C@@H]2O[C@H](CO)[C@@H](O)[C@H]2O)c2ncnc(N)c12 (stereo in doubt; 2) [TOYOCAMYCIN]							0.4 µM	0.3 µM	0.3 µM	0.3 µM	0.1 µM	0.1 µM
N#Cc1cn([C@@H]2O[C@H](CO)[C@@H](O)[C@H]2O)c2ncnc(N)c12 (stereo in doubt; 6) [TOYOCAMYCIN]								14 µM			17 µM	
N#Cc1cn([C@@H]2O[C@H](CO)[C@@H](O)[C@H]2O)c2ncnc(N)c12 (stereo in doubt; A) [TOYOCAMYCIN]									0.03 µM	0.1 µM		
Nc1nc2c(ncn2COC(CO)CO)c(=O)[nH]1 [GANCICLOVIR]		1.8 µM	> 100 µM		> 100 µM							
